Hits are enriched below; roughly 2.9% of the tested compounds scored in any of these assays.
Calb FLC: C. albicans growth inhibition with fluconazole, primary screen, CaCi-2 strain, Alamar Blue fluorescence | growth inhibition, % (concentration not given with the values) | 300,000 tested, 0.57% active | C. albicans CaCi-2 (fluconazole-resistant clinical isolate) + fluconazole, 48 h;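 active = growth inhibition above about 58% in most replicates, limit read from the data, passing the limit was not always enough; inconclusive = exactly half the replicates above a set limit; inactive = most replicates below a set limit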;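 note: all wells also contain fluconazole at 8 µg/ml as a sub-toxic cotreatment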
GalR3 antag: GalR3 antagonists in HEK293 cells, primary screen, cell-based, fluorescence readout; Galanin receptor type 3 (Homo sapiens), O60755; HEK293 GalR3-CNG cAMP membrane potential fluorescence; galR3 body fused to GalR1 C-terminus; inhibition, % at 3 µM; 360,000 tested, 0.44% active;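 active = inhibition above the screen-wide average plus 3 SD, cut at about 13% in these data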;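 note: forskolin and galanin both at EC90 stimulate the cells; cAMP rise reported by CNG channel membrane potential dye signal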
Target sequence (O60755 1-299 limits assumed): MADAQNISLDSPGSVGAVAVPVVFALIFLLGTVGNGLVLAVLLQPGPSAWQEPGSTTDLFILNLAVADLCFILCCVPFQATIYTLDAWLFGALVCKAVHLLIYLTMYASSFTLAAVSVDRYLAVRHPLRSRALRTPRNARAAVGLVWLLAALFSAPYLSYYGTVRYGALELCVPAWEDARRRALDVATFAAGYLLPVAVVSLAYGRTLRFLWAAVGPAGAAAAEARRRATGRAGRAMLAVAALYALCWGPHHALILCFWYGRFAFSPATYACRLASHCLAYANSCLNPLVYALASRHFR
Efflux pump mplx: inhibitors of Candida efflux pumps in yeast, primary screen, S. cerevisiae, Nile Red, multiplex; S. cerevisiae Candida pump triplex; inhibition, % at 10 µM; 330,000 tested, 0.44% active;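 active = plate passing quality check with inhibition over a set limit, or well fluorescence over plate mean plus 4 SD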;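 note: Nile Red retained in pooled yeast measured as flow cytometry median fluorescence; higher means more Nile Red kept so more efflux inhibition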
TAG inh: inhibitors of triacylglycerol accumulation, primary screen, cell-based, uHTS, fluorescence, H9c2; H9c2 cells, Nile Red lipid (TAG) fluorescence; cells loaded with 200 µM oleic acid; inhibition, % at 12.5 µM; 230,000 tested, 0.66% active;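 active = pattern-corrected inhibition of lipid staining of at least 50% with the nuclear-stain viability signal not falling by more than 50%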
MC4R barr agon: MC4R agonists recruiting beta-arrestin, primary screen, cell-based, luminescence, agonist arm of biased-ligand search. 360,000 tested, 0.98% active. U2OS MC4R beta-arrestin complementation; percent of melanotan II response, DMSO zero. activation, % at 8.9 µM. AID 540308, 2011;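 active = activation above a per-plate cutoff, the mean activation of sample wells on that plate plus 3 SD, cut at about 8% in these data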
Target sequence (P32245 whole entry, looked up): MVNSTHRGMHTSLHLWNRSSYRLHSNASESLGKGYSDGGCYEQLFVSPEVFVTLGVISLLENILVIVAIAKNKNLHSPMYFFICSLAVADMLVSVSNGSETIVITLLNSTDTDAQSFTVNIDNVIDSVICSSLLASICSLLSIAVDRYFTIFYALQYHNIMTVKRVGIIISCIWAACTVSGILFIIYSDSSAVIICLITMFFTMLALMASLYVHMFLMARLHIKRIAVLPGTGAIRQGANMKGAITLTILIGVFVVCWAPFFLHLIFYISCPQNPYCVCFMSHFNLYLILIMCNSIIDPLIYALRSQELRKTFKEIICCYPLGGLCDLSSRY
MC4R antag cAMP: MC4R antagonists of cAMP signaling, primary screen, cell-based, TR-FRET, antagonist arm of biased-ligand search. Melanocortin receptor 4 (Homo sapiens), P32245. MC4R-expressing cells, MTII-stimulated cAMP, LANCE TR-FRET. 360,000 tested, 0.48% active. inhibition, % at 6.5 µM;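 active = inhibition above its plate's cutoff, the mean of tested wells on that plate plus 3 SD, cut at about 29% in these data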
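Assay system: U2OS cells stably expressing human melanocortin 4 receptor (MC4R) / Dosing: 6.5 µM / Timing: compound 30 min, challenge 1 h, detection 1 h / Measured by: Eu-cAMP/anti-cAMP TR-FRET, emission 671 nm / Replicates: singlicate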
GalR3 antag conf: GalR3 antagonist hit confirmation, cell-based, fluorescence, triplicate. shares compounds with GalR3 antag. HEK293 GalR3 CNG cAMP biosensor, membrane potential fluorescence; galR3 fused to GalR1 carboxy tail; challenged with forskolin and galanin at EC90. inhibition, % at 3 µM. 1,600 tested, 59% active. AID 652245, 2013;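 active = inhibition above the primary screen's cutoff, the mean inhibition of all screened compounds plus 3 SD, cut at about 13% in these data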
HEK-CNG parental: nonspecific cAMP agonists in parental HEK-CNG cells, counter-screen for GalR3 antagonist project, cell-based, fluorescence, high throughput | HEK293-CNG parental cells, cAMP membrane potential fluorescence; normalised: DMSO wells 0%, forskolin wells 100% | shares compounds with GalR3 antag | activation, % at 3 µM | AID 652268, 2013 | 1,600 tested, 10% active; in the data active = activation above about 1.3%
Numbers stand for hits; - = inactive; ? = inconclusive; . = no result shown.

SMILES	Calb FLC	GalR3 antag	Efflux pump mplx	TAG inh	MC4R barr agon	MC4R antag cAMP	GalR3 antag conf	HEK-CNG parental
CCC(c1nnnn1-c1ccc2c(c1)OCCO2)N1CCN(C(=O)C2CCCO2)CC1 (stereo not given)	.	-	.	.	.	.	.	.
COc1ccc2nc3ccccc3nc2c1NC(=O)c1ccc(Br)cc1	-	-	-	.	-	-	.	.
O=C(c1cccs1)N1CCOCC1	-	12.9	-	.	-	-	-	-
Cc1ccccc1-c1cc(C(=O)O)nn1CC1CC(c2cccc([N+](=O)[O-])c2)=NO1 (stereo not given)	.	18	-	-	-	-	-	-
COc1ccc(O)c(C(=O)c2cnc3nc4ccccc4n3c2)c1	-	22	-	.	-	-	18	-
COc1cc2c(cc1OC)-c1cc(N3CCCCCC3)nc(=O)n1CC2	-	50.0	-	.	-	-	14.1	-
COc1cc(NC(=O)c2ccc([N+](=O)[O-])o2)ccc1NC(=O)c1cccs1	-	-	-	-	-	-	.	.
COCCN(Cc1ccc(C)cc1)C(=O)[C@H]1O[C@@H](n2cnc(C(N)=O)n2)[C@H](O)[C@@H]1O	.	-	.	.	.	.	.	.
COCCNC(=O)c1c(N)[nH]c(C(=O)c2ccc(Br)cc2)c1-c1ccc(Br)cc1	.	-	.	.	.	.	.	.
COc1ccc(NC(=S)Nc2ccc(OCc3ccccc3)cc2)c(OC)c1	-	-	-	.	-	-	.	.
c1ccc(-n2cnnc2SCc2cn3ccccc3n2)cc1	-	54	-	.	-	-	-	-
CCCCSCc1[nH]c(=O)[nH]c1C(=O)CCCCC(=O)OCC	-	-	-	-	-	-	.	.
OCc1c(Cl)nc2ccccn12	-	14	-	-	-	-	-	-
CCn1c(O)c(/C=N/N=C2CCCCC2)c2cc(C3=NNC(=O)CC3)ccc21	-	25	-	-	-	-	-	-
CCOC(=O)C1(C)CCCN(C(=O)c2c(-c3ccccc3)noc2C)C1 (stereo not given)	.	-	.	-	-	-	.	.
CCn1c(C)c(C(C)=O)c(N2CCN(c3ccccc3)CC2)nc1=S	-	42	-	-	-	-	-	-
COc1ccccc1CNC(=S)NC1CCCCC1	-	14	-	-	-	-	-	-
CC1=NN(c2ccccc2)C(=O)/C1=C/N(C)C	-	-	-	-	-	-	.	.
CC(C)(C)OC(=O)C(Oc1ccccc1[N+](=O)[O-])C(=O)OC(C)(C)C	.	-	.	.	.	.	.	.
NC(=O)C1(Nc2ccc(Br)cc2)CCCC1	.	-	.	-	-	-	.	.
CCOC(=O)C1CCCN(C(=O)c2ccccc2[N+](=O)[O-])C1 (stereo not given)	-	55	-	-	-	-	-	-
O=C(Sc1n[nH]c(=O)[nH]c1=O)c1ccccc1	.	-	.	-	-	-	.	.
CCOc1ccc(-n2c(-c3ccccc3)c[n+]3c2CCCCC3)cc1	87	51	-	-	-	-	78	-
CCCCC(=O)N(C)c1c(CC)nc2c(OCCC)cccn12	.	-	.	-	-	-	.	.
Cc1nn(C)c(Cl)c1NC(=O)OCc1ccc(Cl)cc1Cl	-	96.1	-	.	-	-	20.9	-
SMILES	Calb FLC	GalR3 antag	Efflux pump mplx	TAG inh	MC4R barr agon	MC4R antag cAMP	GalR3 antag conf	HEK-CNG parental
COC(=O)c1sc(NC(=O)c2ccncc2)nc1C	-	-	-	-	-	-	.	.
Cc1nn(-c2ccc(N3CCOCC3)nn2)c(C)c1CCC(=O)NCc1ccc(F)cc1	-	-	-	.	-	-	.	.
O=C(c1ccc(S(=O)(=O)c2ccc(F)cc2)c([N+](=O)[O-])c1)N1CCCCCC1	-	44	-	.	-	-	49	-
Oc1cccc(C=NN=C2c3ccccc3-c3ccccc32)c1	.	-	.	-	-	-	.	.
COc1ccc(C(=O)/C=C/C(=O)N(Cc2ccccc2OC)C(C(=O)NC2CCCCC2)c2ccncc2)c(O)c1 (stereo not given)	-	-	-	.	-	-	.	.
CN1C(=O)C(C)(C)c2cc(S(=O)(=O)N3CCCC(C(=O)Nc4ccc(Cl)cc4)C3)ccc21 (stereo not given)	-	18	-	-	-	-	25	-
Nc1[nH]n2c(=O)c3c(nc2c1N=Nc1ccccc1)CCCC3	-	61	-	-	-	-	28	-
C/C=N/NC(=O)c1cc(Br)ccc1O	-	-	-	.	-	-	.	.
O=C(O)c1ccccc1C(=O)c1ccc(F)c(F)c1	.	16.9	.	-	-	-	-	-
Cc1cc(C)c(C#N)c(SCc2[nH]nc3c2C(c2ccc(F)cc2)C(C#N)=C(N)O3)n1 (stereo not given)	-	18.5	-	-	-	-	39.1	4.4
COC(=O)C1=CO[C@@H](O[C@@H]2O[C@H](CO)[C@@H](O)[C@H](O)[C@H]2O)C2C1C=C[C@@]2(O)CO (stereo not given in full)	.	.	-	.	-	-	-	-
CCN(CC)S(=O)(=O)c1ccc(N2CCCC2)c(NC(=O)Cc2cc(OC)c(OC)c(OC)c2)c1	-	19.4	-	.	-	-	-	-
Nc1ccn(C(C=O)CC(C=O)CO)c(=O)n1 (stereo not given)	.	-	.	.	.	.	.	.
COc1ccc(N2C(=O)CN(Cc3cc(OC)c(OC)c(OC)c3)C2=S)cc1	-	14	-	-	-	-	-	-
Nc1c(Cl)cc(-c2csc(NC(CO)c3nc4ccccc4n3CCOCCO)n2)cc1Cl (stereo not given)	-	64	-	-	-	-	-	-
N=C1/C(=C/c2ccc(-c3cccc(C(=O)O)c3)o2)C(=O)N=C2SC=C(c3ccccc3)N12	-	-	-	-	-	-	.	.
Cc1nnc(Cc2ccccc2)c2n[nH]c(C)c12	.	-	.	-	-	-	.	.
Cn1c(CN2CCCCC2)nc2cc(NC(=O)c3cccc(Br)c3)ccc21	?	18	-	.	-	-	38	-
O=C(Nc1ccccc1)c1ccc(CN2CCc3ccccc3C2)cc1	-	92.0	-	-	-	-	102.3	-
